# ABHD4 inh – inhibits mouse alpha/beta hydrolase domain 4; purified mABHD4, FP-Rh probe fluorescence polarization; inhibition, % at 8.92 µM; actives 0.54% (n = 370,000);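 active = inhibition exceeding the mean over every tested compound plus 3 SD, cut at about 30% in these data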;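 also: 0% = plate median of compound wells and 100% = S159A mutant with DMSO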
#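 Test system: mouse ABHD4 enzyme, wild type. Reagent: FP-Rh fluorescent activity-based probe, added after compound pre-incubation. Timing: pre-incubation 45 min, probe exposure 60 min, at 25 °C. Technique: FP readout, ex 525 nm / em 598 nm. Benchmarks: high control S159A mutant with DMSO, low control median of compound wells.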
# SIAE primary – inhibitors of human sialic acid acetylesterase SIAE. Q9HAT2. SIAE FP-Rh probe binding, fluorescence polarization. inhibition, % at 9.66 µM. actives 0.69% (n = 370,000). AID 1053197;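 active = inhibition above a cutoff: mean of compounds within the control limits plus 3 SD of those, cut at about 17% in these data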;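 also: 0% = plate median of compound wells and 100% = probe without SIAE protein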
# Target sequence (Q9HAT2 whole entry, looked up): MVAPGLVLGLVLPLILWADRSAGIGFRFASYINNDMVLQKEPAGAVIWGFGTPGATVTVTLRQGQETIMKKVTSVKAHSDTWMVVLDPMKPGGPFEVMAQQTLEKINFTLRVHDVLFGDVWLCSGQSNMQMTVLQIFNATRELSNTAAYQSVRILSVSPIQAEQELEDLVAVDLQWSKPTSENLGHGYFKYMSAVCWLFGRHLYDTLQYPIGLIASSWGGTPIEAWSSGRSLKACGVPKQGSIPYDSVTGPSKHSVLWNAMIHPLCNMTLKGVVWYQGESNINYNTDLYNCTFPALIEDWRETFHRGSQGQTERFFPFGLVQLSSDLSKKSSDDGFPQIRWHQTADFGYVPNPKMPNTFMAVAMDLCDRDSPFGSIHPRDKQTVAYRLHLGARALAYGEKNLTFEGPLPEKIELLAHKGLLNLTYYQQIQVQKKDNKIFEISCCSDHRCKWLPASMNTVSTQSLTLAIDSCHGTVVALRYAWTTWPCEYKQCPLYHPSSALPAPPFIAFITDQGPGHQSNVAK
# HTRA1 inh – HTRA1 (human) protease inhibition; Q92743; recombinant HTRA1, FP-rhodamine activity-based probe, fluorescence polarization; inhibition, % at 5.96 µM; actives 0.5% (n = 340,000); in the data active = inhibition above about 36%;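 also: 0% = enzyme with DMSO and 100% = wells lacking enzyme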
# TCR CD3 inh – blocks the human TCR-CD3 interaction; TAMRA-labeled TCR probe fluorescence, biochemical; inhibition, % at 9.4 µM; actives 0.37% (n = 360,000); in the data active = inhibition above about 19%;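 also: recombinant mutant TCR 2C K166C tagged with TAMRA read by polarization; 0% = receptor in buffer alone and 100% = receptor with positive control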
# PRMT1 inh – PRMT1 (human) inhibition, primary screen; recombinant PRMT1, activity-based probe fluorescence polarization; inhibition, % at 2.79 µM; actives 1.3% (n = 370,000);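 active = inhibition above about 21% made by adding two undisclosed values, limit read from the data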
# PRMT1 inh conf – PRMT1 (human) inhibition, FP confirmation | recombinant His-PRMT1, activity-based probe fluorescence polarization | inhibition, % at 2.79 µM | actives 42% (n = 3,300) | AID 687036 | shares compounds with PRMT1 inh;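 active = mean inhibition across replicates above the hit cutoff derived for the earlier primary screen, cut at about 22% in these data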
# ABHD4 confirm – ABHD4 (mouse) inhibition, FP confirmation | shares compounds with ABHD4 inh | purified mABHD4, FP-Rh probe fluorescence polarization | inhibition, % at 8.92 µM | actives 55% (n = 1,800);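 active = mean inhibition across replicates above the hit cutoff set in the primary screen, cut at about 30% in these data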;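 also: 0% = wild-type ABHD4 with DMSO and 100% = catalytically dead S159A mutant with DMSO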
# Numbers without * were called inactive; / = not tested or not shown. Sampled rows, rich in hits. Any-hit rate of the full collection: about 2.5%.
SMILES,ABHD4 inh,SIAE primary,HTRA1 inh,TCR CD3 inh,PRMT1 inh,PRMT1 inh conf,ABHD4 confirm
Cc1cccc(C)c1NC(=O)CSCC(=O)c1ccc(O)c(O)c1,32*,0,30,5,39*,62*,27
CCCCCCCCN1C(=O)[C@@H](CC(=O)NCc2cccc3ccccc23)C[C@@]2(C(=O)OC)C1=C[C@H](C(C)(C)C)O[C@@H]2C,4,-5,/,-5,7,/,/
COc1ccccc1N(C(C)=O)C1=C(Cl)C(=O)c2ccccc2C1=O,39*,6,23,3,94*,89*,46*
O=C(O)c1cccnc1SC1CC(=O)N(c2ccccc2)C1=O (centres undefined),4,2,-1,5,0,/,/
COC(=O)[C@H](CC(C)C)N(CCCc1cn(Cc2ccc(C)cc2)nn1)S(=O)(=O)c1ccc(F)cc1Br,0,-4,/,/,-1,/,/
CC(=O)Nc1sc2c(c1-c1nc3ccccc3s1)CCCN(C(C)C)C2,-14,-6,/,/,0,/,/
CCC(C)[C@@H](C(=O)OC)N(Cc1cn(Cc2ccccc2)nn1)S(=O)(=O)c1ccccc1Br (some centres undefined),-4,2,/,/,-1,/,/
O=C(/C=C/c1ccc([N+](=O)[O-])cc1)/C=C/c1ccco1,39*,10,33,1,40*,60*,33*
CCOc1cccc(-c2nnc(SCC(=O)Nc3ccc4c(c3)OCO4)n2N)c1,-2,-1,/,/,3,/,/
CCOC(=O)C1=C(N)n2c(s/c(=C/c3ccco3)c2=O)=C(C(=O)OC)C1c1ccco1 (centres undefined),39*,8,9,3,36*,-1,-7
COC(=O)c1cc(C(C)c2ccccc2O)n2ccccc12 (centres undefined),-21,-6,/,/,-5,/,/
Cc1ccc(C2C3=C(CC(C)(C)CC3=O)OC3=C2C(=O)CC(C)(C)C3)cc1,10,4,1,-8,2,/,/
CCn1c(C)nc2cc(C(=O)N/N=C/c3ccc(O)c(O)c3O)ccc21,35*,9,32,66*,43*,43*,44*
COc1cccc2c(=O)c3cccc(N)c3[nH]c12,58*,6,32,18,17,/,66*
CC(=Nc1ccc(O)cc1)c1sc2ccccc2c1O,39*,2,10,8,27*,13,0
CC1(C)CC(=O)C(C=Nc2cccnc2)=C(O)C1,-1,3,2,-2,-5,/,/
O=C(NN1C(=O)/C(=C/c2ccc(O)c([N+](=O)[O-])c2)SC1=S)c1ccccc1Cl,49*,-8,3,-12,28*,15,37*
Cc1cccc(NC(=O)CSc2nnc(-c3ccco3)c(-c3ccco3)n2)c1,44*,16,26,6,42*,52*,44*
O=S(=O)(Nc1nc(-c2ccco2)c(-c2ccco2)s1)c1ccc(F)cc1F,47*,-1,5,11,45*,20,12
COC(=O)C1=C(C)N(Cc2ccc(C)cc2)C(=O)/C1=C\c1ccc(O)c(OC)c1,33*,5,1,10,27*,5,47*
C=CCCC(=O)N[C@H]1CC[C@@]23CCCN2C(=O)CCC[C@H]3[C@H]1CCC,0,-9,/,/,-2,/,/
COC(=O)[C@@]12C[C@@H](CC(=O)NCc3cccs3)C(=O)N(Cc3ccc4c(c3)OCO4)C1=CCC(C)(C)C2,-6,1,/,-5,0,/,/
COC(=O)[C@]12C[C@H](CC(=O)N3CCOCC3)C(=O)N(CCc3ccc(OC)c(OC)c3)C1=C[C@H](C(C)C)O[C@@H]2C1CC1,2,3,/,/,-6,/,/
O=C(O)CCCN1C(=O)/C(=C\c2ccco2)SC1=S,31*,4,13,12,28*,17,11
Cn1cc(S(=O)(=O)N2CCc3ccccc32)cc1C(=O)NC1CCCCC1,0,-2,-3,7,0,/,/
SMILES,ABHD4 inh,SIAE primary,HTRA1 inh,TCR CD3 inh,PRMT1 inh,PRMT1 inh conf,ABHD4 confirm
O=C1SC(SCc2ccccc2)=N/C1=C\c1ccco1,30*,7,-5,9,42*,1,4
Cc1ccc(CNC(=O)c2cccc3c2C(=O)c2ccc(N4CCCCC4)cc2S3(=O)=O)cc1,-13,-12,-19,-7,0,/,/
O=C(NCc1ccncc1)C(=O)Nc1ccc2c(c1)OCO2,0,0,6,6,-2,/,/
CCCSC1=N/C(=C\c2ccc([N+](=O)[O-])o2)C(=O)S1,38*,15,18,9,29*,7,7
Cc1ccc(NC(=O)CC2SC(=NC3CCCCC3)NC2=O)cc1 (centres undefined),-18,-2,-5,0,8,/,/
COCc1cc(N2CCN(C(=O)OC(C)(C)C)C[C@@H]2C)ccc1N1CC[C@H](O)C1,35*,9,/,6,58*,7,14
O=C(CCCN1C(=O)/C(=C/c2ccco2)SC1=S)Nc1ccccc1C(=O)O,32*,7,5,4,55*,29*,-26
Fc1cccc2sc(Nc3nc4cc5c(cc4s3)OCO5)nc12,9,13,-2,-4,0,/,/
COC(=O)CNC(=O)C1Nc2ccc(OC(F)(F)F)cc2C2C=CCC12 (centres undefined),47*,5,27,-1,37*,2,-4
CCN(CC)c1ccc(/C=C(\C#N)c2ccccn2)cc1,/,/,11,/,/,/,/
O=S1(=O)c2c(cccc2N2CC[C@H](O)C2)OCCCN1C1CC1,3,5,/,/,4,/,/
O=C1CC(=O)N(CCNc2ncc(C(F)(F)F)cc2Cl)C(=O)N1,-6,-3,-12,-4,7,/,/
C=C1CCC2C(C)(C)CCC[C@]2(C)[C@H]1CC1=C(O)C(=O)C(CO)=CC1=O (some centres undefined),39*,0,/,/,80*,77*,71*
CC(C)C(=O)N(c1cc2sc(=O)oc2c2ccccc12)S(=O)(=O)c1cccs1,42*,11,17,-5,81*,22*,20
O=C(Nc1ccc(Cl)cc1)O[C@@H]1CC[C@@]23CCCN2C(=O)CCC[C@H]3C1,-5,-2,/,/,0,/,/
CCCCCC(=O)Nc1cc(S(=O)(=O)O)cc2cc(S(=O)(=O)O)cc(O)c12,49*,11,23,16,45*,57*,64*
COCc1cc(=O)n2[nH]cc(-c3ccccc3)c2n1,9,4,3,5,-1,/,/
C=CCN1C(=O)[C@H](CC(=O)NCc2ccc(C)o2)[C@@]2(C(=O)OCC)CCCC=C12,4,0,/,/,1,/,/
CCCCN1C(=O)CC(SC2CC(=O)N(CCCC)C2=O)C1=O (centres undefined),-13,1,9,-4,57*,17,/
N#CC1=C(N)C(C#N)(C#N)[C@H](c2ccoc2)[C@H]2CN(Cc3ccccc3)CC=C12,31*,8,33,9,33*,5,5
Cc1ccc(-c2ccccc2)n1-c1ccc(C(=O)O)cc1,36*,1,-8,-9,73*,-1,-8

# Bioassay records: PubChem, The Scripps Research Institute Molecular Screening Center
